According to ChEMBL document CHEMBL1828576, “Synthesis of new six- and seven-membered 1-N-iminosugars as promising glycosidase inhibitors” (Bioorg Med Chem, 2011):
Active and inactive are the calls of the source. The calls are words filed in the database; no cut-off is given here.

Tests used:
[1] = tested on: Canavalia ensiformis; test: Inhibition of jack bean alpha-mannosidase assessed as residual hydrolysis of p-nitrophenyl-alpha-D-mannopyranoside at 1 mM pre-incubated for 1 hr by Lineweaver-Burk plot analysis
Summary of the method: (§1)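 Each enzyme was pre-incubated with inhibitor (10 µM to 1000 µM) at its optimal pH for 1 h at 37 °C. Hydrolysis was initiated with 2 mM p-nitrophenyl glycopyranoside substrate prepared in 0.025 M citrate, pH 4.0, and quenched with 0.05 M borate, pH 9.8. p-Nitrophenol was read at 405 nm, with controls lacking inhibitor run in parallel. Ki and mode of inhibition were derived from Lineweaver–Burk plots.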

[2] = tested on: Prunus dulcis; test: Inhibition of almond seed beta-galactosidase assessed as residual hydrolysis of p-nitrophenyl-beta-D-galactopyranoside at 1 mM pre-incubated for 1 hr by Lineweaver-Burk plot analysis; summary of the method: as §1
[3] = Inhibition of baker's yeast alpha-glucosidase assessed as residual hydrolysis of p-nitrophenyl-alpha-D-glucopyranoside pre-incubated for 1 hr by spectrometric analysis; set-up: species or system Saccharomyces cerevisiae; summary of the method: as §1
[4] = tested on: Canavalia ensiformis; test: Inhibition of jack bean N-acetyl-beta-D-glucosaminidase assessed as p-nitrophenol release at 1 mM pre-incubated for 1 hr by Lineweaver-Burk plot analysis; summary of the method: as §1
[5] = tested on: Prunus dulcis; test: Inhibition of almond seed beta-glucosidase assessed as residual hydrolysis of p-nitrophenyl-beta-D-glucopyranoside at 1 mM pre-incubated for 1 hr by Lineweaver-Burk plot analysis; summary of the method: as §1
[6] = tested on: Canavalia ensiformis; test: Inhibition of jack bean N-acetyl-beta-D-glucosaminidase assessed as p-nitrophenol release at 1 mM pre-incubated for 1 hr by spectrometric analysis; summary of the method: as §1
[7] = tested on: Geobacillus toebii; test: Inhibition of Geobacillus toebii BK1 alpha-galactosidase assessed as residual hydrolysis of p-nitrophenyl-alpha-D-galactopyranoside at 1 mM pre-incubated for 1 hr by Lineweaver-Burk plot analysis
Summary of the method: (§2)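 The enzyme was pre-incubated with inhibitor (10 µM to 1000 µM) for 1 h at 60 °C at the enzyme's optimal pH. The reaction was started with 2 mM p-nitrophenyl glycopyranoside made up in 0.025 M citrate buffer, pH 4.0. It was stopped with 0.05 M borate buffer, pH 9.8, and released p-nitrophenol was read at 405 nm against inhibitor-free controls. Ki and inhibition type came from Lineweaver–Burk plots.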

[8] = Inhibition of baker's yeast alpha-glucosidase assessed as residual hydrolysis of p-nitrophenyl-alpha-D-glucopyranoside pre-incubated for 1 hr by Lineweaver-Burk plot analysis; set-up: species or system Saccharomyces cerevisiae; summary of the method: as §1
[9] = Inhibition of Geobacillus toebii BK1 alpha-galactosidase assessed as residual hydrolysis of p-nitrophenyl-alpha-D-galactopyranoside pre-incubated for 1 hr by Lineweaver-Burk plot analysis; summary of the method: as §2
[10] = Inhibition of Geobacillus toebii BK1 alpha-galactosidase assessed as residual hydrolysis of p-nitrophenyl-alpha-D-galactopyranoside pre-incubated for 1 hr by spectrometric analysis; summary of the method: as §2
[11] = tested on: Saccharomyces cerevisiae; test: Inhibition of baker's yeast alpha-glucosidase assessed as residual hydrolysis of p-nitrophenyl-alpha-D-glucopyranoside at 1 mM pre-incubated for 1 hr by Lineweaver-Burk plot analysis; summary of the method: as §1
[12] = tested on: Geobacillus toebii; test: Competitive inhibition of Geobacillus toebii BK1 alpha-galactosidase assessed as residual hydrolysis of p-nitrophenyl-alpha-D-galactopyranoside pre-incubated for 1 hr by Lineweaver-Burk plot analysis; summary of the method: as §2
[13] = Inhibition of sweet almond beta-glucosidase; set-up: species or system Prunus dulcis; summary of the method: as §1

inhibition [1]	inhibition [2]	IC50 [3]	inhibition [4]	inhibition [5]	inhibition [6]	inhibition [7]	Ki [8]	Ki [9]	IC50 [10]	inhibition [11]	inhibition [12]	Ki [13]	SMILES
inactive	inactive	675 µM	inactive	inactive	< 50%	inactive	131 µM	–	–	–	–	–	OCC[C@@H]1CNC[C@H](O)[C@@H](O)[C@@H]1O
inactive	inactive	–	inactive	inactive	< 50%	–	–	66 µM	65 µM	inactive	Active	–	OCC[C@@H]1CNC[C@@H](O)[C@@H]1O
inactive	inactive	–	inactive	inactive	< 50%	–	–	54 µM	50 µM	inactive	Active	–	CN1C[C@@H](CCO)[C@@H](O)[C@H](O)C1
–	–	–	–	–	–	–	–	–	–	–	–	0.11 µM	OC[C@H]1CNC[C@@H](O)[C@@H]1O [AFEGOSTAT]
